Data on 37 compounds can be found in ChEMBL document CHEMBL1146851, “Discovery of 2-pyrimidyl-5-amidothiophenes as potent inhibitors for AKT: synthesis and SAR studies” (Bioorg Med Chem Lett, 2006).

Experiment [1] concerns the target T1, RAC-gamma serine/threonine-protein kinase (Homo sapiens, UniProt Q9Y243). Put plainly: Inhibition of AKT3 in presence of 0.2 uM ATP. The procedure, abridged:
(§1)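 Biochemical kinase IC50s, each run with ATP at or below its Km.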

Experiment [2] relates to DOV13. Kind of experiment: Antiproliferative activity against human DOV13 cell line. It counts as functional, cell-based.
For experiment [3], the target named is T2, Serine/threonine-protein kinase AKT (Homo sapiens, UniProt P31751+Q9Y243+P31749). Kind of experiment: Activity against AKT-mediated GSK3 S9P phosphorylation in human DOV13 cell line. It counts as functional, cell-based.
Experiment [4] has as its target T3, cAMP-dependent protein kinase (PKA) (Homo sapiens, UniProt P22694+P17612+P22612). Kind of experiment: Inhibitory activity against PKA in human UACC903 cell line at 33 nM. It counts as functional, cell-based. As to conditions: UACC-903. The essentials: (§2)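 UACC903 melanoma cells were pre-incubated with the test compound at various concentrations for 45 min, then stimulated with 7 μM forskolin for 15 min before lysis. Lysates were Western blotted for phospho-VASP as the PKA read-out, with phospho-MDM2 as the AKT read-out.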

Experiment [5] has as its target T2, Serine/threonine-protein kinase AKT. Kind of experiment: Activity against AKT-mediated S6RP S235/236P phosphorylation in human DOV13 cell line. Type of experiment: functional, cell-based.
Experiment [6] addresses Calcium/calmodulin-dependent protein kinase type II subunit alpha (Homo sapiens, UniProt Q9UQM7). Kind of experiment: Inhibition of CamK2alpha. The essentials:
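IC50 from an in vitro kinase assay with ATP at or below its Km.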

Experiment [7] concerns the target Hepatocyte growth factor receptor (Homo sapiens, UniProt P08581). Put plainly: Inhibition of Met. The procedure, abridged: as §1
For experiment [8], the target named is RAC-alpha serine/threonine-protein kinase (Homo sapiens, UniProt P31749). Put plainly: Inhibition of AKT1. The essentials:
as §1

Experiment [9] addresses Mitogen-activated protein kinase 3 (Homo sapiens, UniProt P27361). Put plainly: Inhibition of ERK1. The procedure, abridged:
as §1

The target in experiment [10] is T3, cAMP-dependent protein kinase (PKA). Put plainly: Inhibitory activity against PKA in human UACC903 cell line at 10 nM. It counts as functional, cell-based. The conditions noted are these: UACC-903. The procedure, abridged:
as §2

The target of experiment [11] is RAF proto-oncogene serine/threonine-protein kinase (Homo sapiens, UniProt P04049). Kind of experiment: Inhibition of RAF1. The procedure, abridged:
as §1

Experiment [12] concerns the target T3, cAMP-dependent protein kinase (PKA). Kind of experiment: Inhibition of PKA. It counts as protein assay. The procedure, abridged:
as §1

Experiment [13] has as its target Mast/stem cell growth factor receptor Kit (Homo sapiens, UniProt P10721). Put plainly: Inhibition of Kit.
Experiment [14] concerns the target T1, RAC-gamma serine/threonine-protein kinase. Kind of experiment: Inhibition of AKT3. The essentials:
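Kinase IC50 determined in a biochemical kinase assay with ATP at or below its Km.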

The target in experiment [15] is Protein kinase C alpha type (Homo sapiens, UniProt P17252). Kind of experiment: Inhibition of PKCa.
In experiment [16] the target is T2, Serine/threonine-protein kinase AKT. Put plainly: Activity against AKT-mediated PRAS40 T246P phosphorylation in human DOV13 cell line. It counts as functional, cell-based.

Active and inactive are the calls of the source. No cut-off for these calls is given here.

The term IC50 denotes the concentration that inhibits the measured activity by half. The term EC50 denotes the concentration needed to bring the measured effect to its halfway point.

T1 sequence (Q9Y243 whole entry): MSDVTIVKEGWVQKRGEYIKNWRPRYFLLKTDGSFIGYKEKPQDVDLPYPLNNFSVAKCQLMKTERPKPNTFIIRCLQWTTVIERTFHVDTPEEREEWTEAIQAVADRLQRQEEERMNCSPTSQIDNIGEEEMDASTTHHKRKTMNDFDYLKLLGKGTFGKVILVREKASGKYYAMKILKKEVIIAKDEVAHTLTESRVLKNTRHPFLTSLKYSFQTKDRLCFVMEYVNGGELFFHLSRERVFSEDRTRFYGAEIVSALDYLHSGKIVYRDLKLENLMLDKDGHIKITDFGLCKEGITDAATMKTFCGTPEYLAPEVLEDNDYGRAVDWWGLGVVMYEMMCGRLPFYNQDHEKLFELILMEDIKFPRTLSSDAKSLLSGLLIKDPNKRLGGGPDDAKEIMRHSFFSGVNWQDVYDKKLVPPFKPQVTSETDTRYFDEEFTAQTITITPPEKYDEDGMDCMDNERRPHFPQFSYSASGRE
Chain of RAF proto-oncogene serine/threonine-protein kinase (P04049 whole entry): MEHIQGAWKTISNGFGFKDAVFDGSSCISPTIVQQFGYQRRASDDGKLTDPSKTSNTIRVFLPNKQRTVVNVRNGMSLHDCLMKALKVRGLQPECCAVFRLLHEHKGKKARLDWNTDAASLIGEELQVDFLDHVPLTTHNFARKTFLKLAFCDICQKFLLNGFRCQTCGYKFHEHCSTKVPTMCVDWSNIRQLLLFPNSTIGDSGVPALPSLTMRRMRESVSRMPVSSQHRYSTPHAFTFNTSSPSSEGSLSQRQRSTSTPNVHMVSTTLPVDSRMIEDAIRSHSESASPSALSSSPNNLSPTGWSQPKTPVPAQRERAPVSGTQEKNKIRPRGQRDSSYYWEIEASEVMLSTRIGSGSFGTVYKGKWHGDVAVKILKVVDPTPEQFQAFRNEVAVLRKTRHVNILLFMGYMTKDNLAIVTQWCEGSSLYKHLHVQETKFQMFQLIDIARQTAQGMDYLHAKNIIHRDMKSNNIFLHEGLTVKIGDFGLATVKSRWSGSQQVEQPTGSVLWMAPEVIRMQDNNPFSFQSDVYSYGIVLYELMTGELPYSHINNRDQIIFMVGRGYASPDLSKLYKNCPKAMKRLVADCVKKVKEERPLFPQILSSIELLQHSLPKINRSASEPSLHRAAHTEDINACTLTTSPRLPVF
Chain of Mitogen-activated protein kinase 3 (P27361 whole entry): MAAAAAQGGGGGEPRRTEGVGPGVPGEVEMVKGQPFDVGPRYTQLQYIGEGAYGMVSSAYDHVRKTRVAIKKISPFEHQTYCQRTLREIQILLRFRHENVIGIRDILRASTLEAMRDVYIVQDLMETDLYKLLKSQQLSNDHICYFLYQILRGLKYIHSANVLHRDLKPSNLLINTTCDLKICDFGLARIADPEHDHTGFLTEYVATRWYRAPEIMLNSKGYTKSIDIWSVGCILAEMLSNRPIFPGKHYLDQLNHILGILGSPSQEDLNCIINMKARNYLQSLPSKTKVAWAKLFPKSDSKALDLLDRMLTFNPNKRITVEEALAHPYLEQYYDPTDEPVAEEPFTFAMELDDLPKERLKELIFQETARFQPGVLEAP
Chain of Mast/stem cell growth factor receptor Kit (P10721 whole entry): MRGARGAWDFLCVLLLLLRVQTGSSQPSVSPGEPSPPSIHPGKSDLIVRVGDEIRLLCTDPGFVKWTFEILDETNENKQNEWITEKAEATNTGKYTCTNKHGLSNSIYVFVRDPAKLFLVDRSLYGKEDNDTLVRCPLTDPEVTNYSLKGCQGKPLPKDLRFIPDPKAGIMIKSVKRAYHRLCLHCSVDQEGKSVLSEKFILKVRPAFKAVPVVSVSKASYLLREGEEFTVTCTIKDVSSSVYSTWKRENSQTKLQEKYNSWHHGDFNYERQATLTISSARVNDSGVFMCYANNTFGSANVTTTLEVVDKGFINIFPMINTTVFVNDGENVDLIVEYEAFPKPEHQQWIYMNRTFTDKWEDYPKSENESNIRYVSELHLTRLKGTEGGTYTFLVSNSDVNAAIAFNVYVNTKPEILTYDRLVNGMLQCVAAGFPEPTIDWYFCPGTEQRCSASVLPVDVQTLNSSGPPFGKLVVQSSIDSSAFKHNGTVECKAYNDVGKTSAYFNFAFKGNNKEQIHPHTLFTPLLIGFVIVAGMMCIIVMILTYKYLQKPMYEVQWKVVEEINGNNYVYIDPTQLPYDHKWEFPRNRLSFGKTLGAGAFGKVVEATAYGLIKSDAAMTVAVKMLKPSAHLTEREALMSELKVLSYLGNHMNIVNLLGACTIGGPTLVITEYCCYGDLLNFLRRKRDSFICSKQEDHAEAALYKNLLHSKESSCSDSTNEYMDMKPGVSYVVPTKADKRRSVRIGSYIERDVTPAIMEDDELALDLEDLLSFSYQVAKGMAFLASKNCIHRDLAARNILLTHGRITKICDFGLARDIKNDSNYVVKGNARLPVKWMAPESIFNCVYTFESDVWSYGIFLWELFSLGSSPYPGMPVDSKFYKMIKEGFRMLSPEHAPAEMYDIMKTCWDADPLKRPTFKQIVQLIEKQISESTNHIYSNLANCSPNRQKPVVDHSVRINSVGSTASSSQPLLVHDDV
Chain of Calcium/calmodulin-dependent protein kinase type II subunit alpha (Q9UQM7 whole entry): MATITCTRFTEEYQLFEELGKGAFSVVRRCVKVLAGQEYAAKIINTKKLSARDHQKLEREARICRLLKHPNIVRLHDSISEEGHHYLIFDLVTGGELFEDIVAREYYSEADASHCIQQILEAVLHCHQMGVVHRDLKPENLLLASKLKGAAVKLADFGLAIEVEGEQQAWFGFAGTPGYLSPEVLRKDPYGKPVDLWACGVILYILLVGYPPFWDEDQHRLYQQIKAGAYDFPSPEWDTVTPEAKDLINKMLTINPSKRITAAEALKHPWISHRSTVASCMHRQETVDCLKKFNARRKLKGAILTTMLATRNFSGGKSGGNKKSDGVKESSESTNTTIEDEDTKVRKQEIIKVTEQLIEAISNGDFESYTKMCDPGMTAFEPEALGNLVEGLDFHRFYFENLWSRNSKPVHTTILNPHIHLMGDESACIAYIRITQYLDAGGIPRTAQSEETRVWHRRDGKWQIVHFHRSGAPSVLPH
Chain of Hepatocyte growth factor receptor (P08581 whole entry): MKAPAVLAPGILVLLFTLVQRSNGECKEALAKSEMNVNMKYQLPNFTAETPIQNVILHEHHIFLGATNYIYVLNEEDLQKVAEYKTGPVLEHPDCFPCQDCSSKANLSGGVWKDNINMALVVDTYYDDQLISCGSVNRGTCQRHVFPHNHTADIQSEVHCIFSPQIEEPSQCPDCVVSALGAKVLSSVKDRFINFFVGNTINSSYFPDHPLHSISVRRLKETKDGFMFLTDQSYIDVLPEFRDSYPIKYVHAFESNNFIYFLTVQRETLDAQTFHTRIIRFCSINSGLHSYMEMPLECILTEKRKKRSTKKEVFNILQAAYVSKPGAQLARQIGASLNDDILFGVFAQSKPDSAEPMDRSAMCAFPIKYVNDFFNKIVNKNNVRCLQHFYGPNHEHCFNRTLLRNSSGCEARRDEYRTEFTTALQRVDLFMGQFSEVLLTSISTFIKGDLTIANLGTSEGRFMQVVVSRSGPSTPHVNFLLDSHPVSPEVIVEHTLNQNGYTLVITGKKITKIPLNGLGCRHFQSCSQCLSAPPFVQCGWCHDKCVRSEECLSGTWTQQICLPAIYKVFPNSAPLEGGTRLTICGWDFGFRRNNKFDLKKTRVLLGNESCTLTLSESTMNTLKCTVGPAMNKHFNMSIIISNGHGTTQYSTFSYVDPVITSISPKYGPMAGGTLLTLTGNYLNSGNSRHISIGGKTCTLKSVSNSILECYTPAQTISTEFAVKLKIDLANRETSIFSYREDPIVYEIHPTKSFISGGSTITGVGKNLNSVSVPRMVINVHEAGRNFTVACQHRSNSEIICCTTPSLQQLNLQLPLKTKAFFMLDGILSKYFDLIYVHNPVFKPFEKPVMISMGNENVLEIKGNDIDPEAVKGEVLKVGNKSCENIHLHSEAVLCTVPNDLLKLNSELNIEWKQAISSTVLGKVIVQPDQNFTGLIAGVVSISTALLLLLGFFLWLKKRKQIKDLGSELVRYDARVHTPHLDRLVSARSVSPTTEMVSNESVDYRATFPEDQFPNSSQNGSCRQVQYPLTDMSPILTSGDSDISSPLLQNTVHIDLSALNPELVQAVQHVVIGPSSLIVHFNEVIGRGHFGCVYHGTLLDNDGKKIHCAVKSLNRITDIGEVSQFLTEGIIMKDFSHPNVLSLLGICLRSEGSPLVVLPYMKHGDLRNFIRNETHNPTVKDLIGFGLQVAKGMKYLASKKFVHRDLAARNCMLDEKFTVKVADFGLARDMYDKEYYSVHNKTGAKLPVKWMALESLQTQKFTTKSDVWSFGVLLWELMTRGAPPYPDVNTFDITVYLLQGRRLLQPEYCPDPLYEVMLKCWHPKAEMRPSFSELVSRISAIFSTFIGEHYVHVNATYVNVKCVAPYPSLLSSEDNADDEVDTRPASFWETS

For `CNc1nccc(-c2ccc(C(=O)Nc3ccc(F)cc3)s2)n1`, in [1], the IC50 was above 25 µM. Take `CNc1nccc(-c2ccc(C(=O)N[C@H](CCN)Cc3ccc(Cl)cc3Cl)s2)n1`: in experiment [1], the half-maximal inhibitory concentration (IC50) was found to be 0.027 µM. The same measure, in the same setting: for `CN(C)c1nccc(-c2ccc(C(=O)NCCc3ccc(Cl)cc3Cl)s2)n1` the value was above 25 µM. Still for that read-out and setting: for `CNc1nccc(-c2ccc(C(=O)N[C@@H](CN)Cc3ccc(Cl)cc3Cl)s2)n1` the value was 0.24 µM. Still for that read-out and setting: under `CNc1nccc(-c2ccc(C(=O)NCC(C)c3ccc(Cl)cc3Cl)s2)n1` (stereo unspecified) stands 0.66 µM.

For `CNc1nccc(-c2ccc(C(=O)NCCN)s2)n1`, the IC50 in [1] was determined as 1.3 µM. Regarding `CNc1nccc(-c2ccc(C(=O)NCCc3ccccc3)s2)n1`, in experiment [1], the concentration for half-maximal inhibition (IC50) was 5 µM. Take `CNc1nccc(-c2ccc(C(=O)NCCc3ccc(C)cc3)s2)n1`: the concentration for half-maximal inhibition (IC50) in experiment [1] is above 25 µM. Consider `CNc1nccc(-c2ccc(C(=O)NCCc3ccc(F)cc3)s2)n1`, for which, in experiment [1], the IC50 was found to be 3 µM. Same read-out and setting: for `CNc1nccc(-c2ccc(C(=O)NCCc3cccc(Cl)c3)s2)n1` the value was 5.4 µM.

As to `CNc1nccc(-c2ccc(C(=O)N[C@@H](Cc3ccc(Cl)cc3Cl)C(=O)OC)s2)n1`, in experiment [1], the IC50 is 2.4 µM. Take `CNc1nccc(-c2ccc(CNCCc3ccc(Cl)cc3Cl)s2)n1`: the half-inhibitory concentration (IC50) in [1] was determined as 5.2 µM. The same measure, in the same setting: for `CNc1nccc(-c2ccc(S(=O)(=O)NCCc3ccc(Cl)cc3Cl)s2)n1` the value was above 25 µM.

Turning to `Nc1nccc(-c2ccc(C(=O)NCCc3ccc(Cl)cc3Cl)s2)n1`, in experiment [1], the 50% inhibitory concentration (IC50) was determined as 0.61 µM. Same read-out and setting: under `CNc1nccc(-c2ccc(C(=O)NCCc3ccc(S(N)(=O)=O)cc3)s2)n1` stands 19 µM; under `CCC(CNC(=O)c1ccc(-c2ccnc(NC)n2)s1)c1ccc(Cl)cc1Cl` (stereo unspecified), 1 µM. As to `CNc1nccc(-c2ccc(C(=O)NCCc3ccc(Cl)cc3)s2)n1`, the IC50 in experiment [1] worked out at 1.1 µM. Regarding `CNc1nccc(-c2ccc(C(=O)NCCc3ccccc3Cl)s2)n1`, the half-inhibitory concentration (IC50) in experiment [1] was 2.9 µM. Same read-out and setting: for `CNc1nccc(-c2ccc(C(=O)NCCc3ccc(OC)cc3)s2)n1` the value was above 25 µM. For `CNc1nccc(-c2ccc(C(=O)N[C@H](CN)Cc3ccc(Cl)cc3Cl)s2)n1`, the EC50 came to 1 µM in experiment [2], 0.32 µM in experiment [3], 0.37 µM in [5] and 0.16 µM in [16]. Besides, the result in experiment [4] and in [10] was Active. For the same compound, the half-inhibitory concentration (IC50) is 8 µM in [6]; 1.1 µM in [7]; 0.006 µM in experiment [8]; 0.4 µM in [9]; above 10 µM in experiment [11]; 0.0001 µM in experiment [12]. For the same compound, the concentration for half-maximal inhibition (IC50) in [13] is 0.11 µM; in experiment [14], 0.003 µM; in [15], 0.066 µM. With `CNc1nccc(-c2ccc(NC(=O)OCc3ccc(F)cc3)s2)n1`, the IC50 in experiment [1] worked out at 7.4 µM. For the compound `CNc1nccc(-c2ccc(C(=O)NCCCc3ccc(F)cc3)s2)n1`, the IC50 in [1] was 18 µM. On the same count and under the same terms, for `CNc1nccc(-c2ccc(C(=O)NCCc3ccncc3)s2)n1` the value was above 25 µM; for `CNc1nccc(-c2ccc(NC(=O)NCc3ccc(Cl)cc3Cl)s2)n1`, 2.1 µM.

For the compound `CNc1nccc(-c2ccc(C(=O)N[C@@H](Cc3ccc(Cl)cc3Cl)CN(C)C)s2)n1`, in [1], the IC50 stood at 0.011 µM.

Consider `CNc1nccc(-c2ccc(C(=O)NCCc3ccc(Br)cc3)s2)n1`, for which, in [1], the IC50 was 2.6 µM. On the same count and under the same terms, under `CNc1nccc(-c2ccc(NC(=O)CCc3ccc(F)cc3)s2)n1` stands 2.3 µM; under `CNc1nccc(-c2ccc(C(=O)NC[C@@H](N)c3ccccc3)s2)n1`, 2.8 µM; under `CCCNc1nccc(-c2ccc(C(=O)NCCc3ccc(Cl)cc3Cl)s2)n1`, above 25 µM. The same measure, in the same setting: for `CNc1nccc(-c2ccc(C(=O)NC(CN)Cc3ccc(Cl)cc3Cl)s2)n1` (stereo unspecified) the value was 0.0048 µM.

Regarding `CNc1nccc(-c2ccc(C(=O)N[C@H](CO)Cc3ccc(Cl)cc3Cl)s2)n1`, in [1], the concentration for half-maximal inhibition (IC50) came out at 0.28 µM.

Take `CNc1nccc(-c2ccc(C(=O)NCC(c3ccccc3)c3ccccc3)s2)n1`: the half-inhibitory concentration (IC50) in experiment [1] is above 25 µM. As for `CCNc1nccc(-c2ccc(C(=O)NCCc3ccc(Cl)cc3Cl)s2)n1`, the 50% inhibitory concentration (IC50) in [1] is 1.5 µM.

With `CNc1nccc(-c2ccc(C(=O)NCCc3ccc(Cl)cc3Cl)s2)n1`, the half-inhibitory concentration (IC50) in [1] came to 0.99 µM. The same measure, in the same setting: for `CNc1nccc(-c2ccc(C(=O)NCCN(C)C)s2)n1` the value was 7 µM; for `CNc1nccc(-c2ccc(C(=O)N[C@H](C)Cc3ccc(Cl)cc3Cl)s2)n1`, 0.82 µM. Consider `CNc1nccc(-c2ccc(C(=O)NCc3ccc(F)cc3)s2)n1`, for which, in [1], the half-inhibitory concentration (IC50) was determined as 4.7 µM.
